B1: GFP-SLAIN1: GFP-tagged SLAIN1 (protein)
chain: MMAEQVKCASPVAASGAGPGPVVNAELEVKKLQELVRKLEKQNEQLRSRAASAAAAPHLLLLQPPPPSAPPPAGACSPLATHRAPASTTSPGPGALGPAFPGTYCLPSPAPSLLCSLQPADAPFVYSKPAAGFFGGGGSPEPGTAGTPPGEAATPPLPPPTLLDEVEPLDLESLAAWSEEDDYTWLYVGSSKTFTSPEKSPSPLQWCRHVLDNPTPEMEAARRSLRFRLEQGYTSRGSPLSPQSSIDSELSTSELEDDSISMGYKLQDLTDVQIMARLQEESLRQDYASTSASVSRNSSSVSLSSGKKGTCSDQEYDRYSLEDEEEFDHLPPPQPRLPRCSPFQRGIPHSQTFSSIRDCRRSPSTQYFPSNNFQQPQYYPPQAQTADQQPNRTNGDKLRRSMPNLARMPSTAAASSNLSSPVTVRSSQSFDSSLHGAGSGVSRVPSCIPSPGQIQHRVHSVGHFPVPIRQPLKATAYVSPTVQGSSSSGSSGSSGGSGSGMPLSNGTQLYSTTGIPTPNKAAASGILGRSALPRPSLAINGSNLPRSKIAQPVRSFLQPPKPLSSLSTLRDGNWRDGCY
modifications: left off: GFP, end not stated, kept
B2: GFP–CLIP-170-N: amino acids 4–309 of the rat CLIP-170 (protein)
chain: LKPSGLKAPTKILKPGSTALKTPAAAAAPLEKTVPSEKASGPPSSETQEEFVDDFRVGERVWVNGNKPGFIQFLGETQFAPGQWAGIVLDEPIGKNDGSVAGVRYFQCEPLKGIFTRPSKLTRKVQAEDEANGLQTAHARAASPLSTAAATMVSSSPATPSNIPQKPSQPVAKETSATPQISNLTKTASESISNLSEAGSVKKGERELKIGDRVLVGGTKAGVVRFLGETDFAKGEWCGVELDEPLGKNDGAVAGTRYFQCQPKYGLFAPVHKVTKIGFPSTTPAKAKAAAVRRVMATTPASLKRS
modifications: left off: GFP, end not stated, kept

What was measured:
[1] = tested on: MT plus ends in HeLa cells; assay: MT plus end tracking, live-cell imaging; type: cell-based; conditions: live or fixed cells
Method in brief: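 HeLa cells were grown in 45% DME, 45% Ham's F10 and 10% fetal calf serum. Live imaging used TIRF/widefield at 37°C in a stage-top incubator in culture medium (100× 1.49 NA objective, EMCCD, 0.065 µm/pixel). For fixed cells, −20°C methanol was applied for 15 min, with a 15-min 4% PFA postfix for SLAIN1/2 and EB1 staining, followed by immunofluorescence on a widefield microscope.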

[2] = tested on: SLAIN2 C terminus / full-length CLIP-170; assay: GST-SLAIN2 pull-down of CLIPs and full-length CLIP-170; type: binding

| Molecule | MT plus end tracking / localization (in words) [1] | association with SLAIN2 C terminus [2] |
| --- | --- | --- |
| B1 | colocalized with EB-positive MT ends | – |
| B2 | – | associated with the SLAIN2 C terminus |

Source: publication PMC3115796 (The Journal of Cell Biology, 2011)
